Assay results published in ChEMBL document CHEMBL1147212, “Quinone reductase induction activity of methoxylated analogues of resveratrol” (2007).
Active and inactive are the calls of the source. No cut-off for these calls is given here.

Key:
Hepa 1c1c7 [1] = assay: Induction of quinone reductase activity in mouse Hepa 1c1c7 cells at 1 uM after 24 hrs relative to control; type: cell-based
Summary of the method: (§1)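 Cells seeded at 10⁴/well and grown 24 h in α-MEM with 10% FCS, 5% CO₂, 37 °C. They were then exposed 24 h to compound (DMSO ≤0.5% final), using the same concentration as the viability test. Lysis used digitonin/EDTA. MTT-coupled menadione reduction mix was added (Tris pH 7.4, FAD, G6P, NADP, G6PDH). Reaction stopped after 5 min with dicoumarol and read at 590 nm. Result is blank-corrected treated/control (0.5% DMSO) ratio, mean ± SD, n = 3. Lines 12-14 used the c1 mutant, which lacks CYP1A1-dependent AHH activity.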

[2] = Cytotoxicity against mouse Hepa 1c1c7 cells assessed as cell viability at 1 uM after 24 hrs by MTT assay; type: functional; conditions: Hepa-1c1c7, 24 h, read-out: Activity
Summary of the method: (§2)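 Hepa 1c1c7 murine hepatoma cells exposed for 24 h to compound from DMSO stock, serially diluted to final […], with DMSO ≤1% final. MTT then added for 3 h, cells lysed, and formazan read at 590 nm. Blank-subtracted absorbance expressed as % of untreated control wells. Mean of at least three independent determinations.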

Hepa 1c1c7c1 [3] = assay: Induction of quinone reductase activity in mouse mutant Hepa 1c1c7c1 cells assessed as concentration required to double the enzyme activity; type: cell-based
Summary of the method: (§3)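 Hepa 1c1c7 wild-type or AHH-deficient c1 mutant cells, 10⁴ per well, grown for 24 h in α-MEM with 10% FCS at 37 °C and 5% CO₂, then exposed to compound from DMSO stock (final DMSO ≤0.5%) for 24 h. Cells were digitonin/EDTA-lysed and given an NADP/G6P-regenerating mix with FAD, MTT and menadione for 5 min. The reaction was stopped with dicoumarol and read at 590 nm; CD is the concentration doubling QR activity versus the DMSO control.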

Hepa 1c1c7 [4] = assay: Induction of quinone reductase activity in mouse Hepa 1c1c7 cells assessed as concentration required to double the enzyme activity; type: cell-based; summary of the method: as §3
Hepa 1c1c7 [5] = assay: Induction of quinone reductase activity in mouse Hepa 1c1c7 cells at 6.3 uM after 24 hrs relative to control; type: cell-based; summary of the method: as §1
[6] = Cytotoxicity against mouse Hepa 1c1c7 cells assessed as cell viability at 12.5 uM after 24 hrs by MTT assay; type: functional; conditions: Hepa-1c1c7, 24 h, read-out: Activity; summary of the method: as §2
Hepa 1c1c7 [7] = assay: Induction of quinone reductase activity in mouse Hepa 1c1c7 cells at 12.5 uM after 24 hrs relative to control; type: cell-based; summary of the method: as §1
Hepa 1c1c7c1 [8] = assay: Induction of quinone reductase in mouse mutant Hepa 1c1c7c1 cells at 12.5 uM after 24 hrs relative to control; type: cell-based; summary of the method: as §1
[9] = Cytotoxicity against mouse Hepa 1c1c7 cells assessed as cell viability at 6.3 uM after 24 hrs by MTT assay; type: functional; conditions: Hepa-1c1c7, 24 h, read-out: Activity; summary of the method: as §2
[10] = Cytotoxicity against mouse Hepa 1c1c7 cells assessed as cell viability at 25 uM after 24 hrs by MTT assay; type: functional; conditions: Hepa-1c1c7, 24 h, read-out: Activity; summary of the method: as §2
Hepa 1c1c7 [11] = assay: Induction of quinone reductase activity in mouse Hepa 1c1c7 cells at 25 uM after 24 hrs relative to control; type: cell-based; summary of the method: as §1
[12] = ABTS radical scavenging activity assessed as trolox equivalent antioxidant capacity; type: functional
Summary of the method: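 ABTS radical cation diluted in PBS pH 7.4 to absorbance 0.700 (±0.02) at 734 nm, 25 °C. Compound added from ethanol stock. Absorbance decrease read at 1, 3 and 5 min. Percent reduction at 5 min plotted against concentration ([…] as printed); slope divided by Trolox slope gives TEAC. Run at least three times on separate occasions.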

[13] = Cytotoxicity against mouse Hepa 1c1c7 cells assessed as cell viability at 5 uM after 24 hrs by MTT assay; type: functional; conditions: Hepa-1c1c7, 24 h, read-out: Activity; summary of the method: as §2
Hepa 1c1c7 [14] = assay: Induction of quinone reductase activity in mouse Hepa 1c1c7 cells at 5 uM after 24 hrs relative to control; type: cell-based; summary of the method: as §1

| SMILES | Activity (Hepa 1c1c7 [1]) | viability at 1 µM [2] | viability at 12.5 µM [6] | Activity (Hepa 1c1c7 [7]) | other results |
| --- | --- | --- | --- | --- | --- |
| COc1ccc(/C=C/c2ccc(OC)c(OC)c2)cc1 | < 1 | 100% |  |  |  |
| COc1ccc(/C=C/c2cc(OC)cc(OC)c2)cc1 [TRISMETHOXYRESVERATROL] | < 1 | 94% |  |  |  |
| C[S+]([O-])CCCCN=C=S (stereo unspecified) |  |  |  |  | Activity (Hepa 1c1c7c1 [3]): 0.28 µM; Activity (Hepa 1c1c7 [4]): 0.26 µM |
| COc1ccc(/C=C\c2cc(OC)c(OC)c(OC)c2)cc1 | < 1 | 88% |  |  |  |
| COc1ccc(/C=C/c2cc(OC)c(OC)c(OC)c2)cc1 | < 1 | 86% |  |  |  |
| O=c1cc(-c2ccccc2)oc2ccc3ccccc3c12 |  |  |  |  | Activity (Hepa 1c1c7c1 [3]): inactive; Activity (Hepa 1c1c7 [4]): 0.028 µM |
| COc1ccc(/C=C\c2ccc(OC)c(OC)c2)cc1 [7Z-3,4,4'-TRIMETHOXYSTILBENE] | < 1 | 86% |  |  |  |
| COc1ccc(/C=C/c2ccccc2OC)cc1 |  |  | 58% | 2.04 | Activity (Hepa 1c1c7 [5]): 1.8; fold induction (Hepa 1c1c7c1 [8]): 1.14; viability at 6.3 µM [9]: 73% |
| Oc1ccc(/C=C/c2cc(O)cc(O)c2)cc1 [RESVERATROL] |  |  | 80% | 1.24 | viability at 25 µM [10]: 55%; Activity (Hepa 1c1c7 [11]): 1.5; Activity [12]: 2.74; fold induction (Hepa 1c1c7c1 [8]): 1.16 |
| COc1ccc(/C=C\c2ccc(OC)cc2)cc1 |  |  | 64% | 1.06 |  |
| COc1ccc(/C=C/c2ccc(OC)cc2)cc1 |  |  | 67% | 1.14 |  |
| COc1ccc(/C=C\c2cccc(O)c2)cc1 |  |  |  |  | viability at 5 µM [13]: 90%; Activity [12]: 1.04; Activity (Hepa 1c1c7 [14]): < 1 |
| COc1ccc(/C=C\c2ccc(OC)c(O)c2)cc1 |  |  |  |  | viability at 5 µM [13]: 75%; Activity [12]: 1.11; Activity (Hepa 1c1c7 [14]): < 1 |
| COc1ccc(/C=C\c2ccccc2OC)cc1 | < 1 | 56% |  |  |  |
| COc1ccc(/C=C\c2cc(OC)cc(OC)c2)cc1 [8Z-3,4',5-TRIMETHOXYSTILBENE] | < 1 | 82% |  |  |  |
| COc1ccc(/C=C/c2ccc(OC)cc2OC)cc1 |  |  | 58% | 1.18 |  |
| COc1ccc(/C=C/c2cccc(O)c2)cc1 |  |  | 81% | 1.08 | Activity [12]: 1.11 |
| COc1ccc(/C=C\c2cccc(OC)c2)cc1 | < 1 | 92% |  |  |  |
| COc1ccc(/C=C/c2ccccc2O)cc1 [2-hydroxy-4'-methoxystilbene] |  |  | 80% | 1.13 |  |
| Oc1cc(O)cc(/C=C/c2ccccc2)c1 [PINOSYLVIN] |  |  | 61% | 1.07 | Activity [12]: 2.04 |
| COc1ccc(/C=C\c2ccc(OC)cc2OC)cc1 | < 1 | 85% |  |  |  |
| COc1ccc(/C=C/c2cc(O)cc(O)c2)cc1 [RESVERATROL 4'-METHYL ETHER] |  |  | 87% | 1.14 | Activity [12]: 2.49 |
| COc1ccc(/C=C/c2ccc(OC)c(O)c2)cc1 |  |  | 77% | 1.33 | Activity [12]: 1.29 |
| COc1ccc(/C=C/c2c(OC)cccc2OC)cc1 |  |  | 90% | 1.92 | Activity (Hepa 1c1c7c1 [8]): 1.05 µM |
| COc1ccccc1/C=C/c1ccccc1OC |  |  | 82% | 1.81 | fold induction (Hepa 1c1c7c1 [8]): < 1 |
| COc1ccc(/C=C/c2cccc(OC)c2)cc1 |  |  | 90% | 1.44 | fold induction (Hepa 1c1c7c1 [8]): < 1 |
| COc1ccc(/C=C\c2cc(O)cc(O)c2)cc1 |  |  | 96% | 1.04 | Activity [12]: 1.86 |
